# From ChEMBL document CHEMBL1914456, “Design, synthesis and biological evaluation of mannosyl triazoles as FimH antagonists” (Bioorg Med Chem, 2011)
# How the values were obtained:
# [1] = Octanol-phosphate buffer distribution coefficient, log D of the compound at pH 7.4 after 2 hrs by shake flask method using LC-MS analysis; assay type: physicochemical
# How it was run: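 Miniaturized shake flask. Phosphate buffer (0.1 M, pH 7.4) and 1-octanol mutually saturated. Analyte at 1 µM in buffer, overlaid with octanol at two volume ratios chosen by ALOGPS-predicted logP, three determinations per ratio.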
# [2] = biological target: Type 1 fimbrin D-mannose specific adhesin (Escherichia coli K-12, UniProt P08191); experiment: (§1) Antagonist activity at Escherichia coli recombinant C-terminal 6His-tagged FimH-CRD with a C-terminal thrombin cleavage site expressed in Escherichia coli HM125 assessed as inhibition of streptavidin-horseradish peroxidase conjugated TM-PAA polymer binding after 3 hrs by spectrophotometry
# Type 1 fimbrin D-mannose specific adhesin, sequence (P08191 whole entry): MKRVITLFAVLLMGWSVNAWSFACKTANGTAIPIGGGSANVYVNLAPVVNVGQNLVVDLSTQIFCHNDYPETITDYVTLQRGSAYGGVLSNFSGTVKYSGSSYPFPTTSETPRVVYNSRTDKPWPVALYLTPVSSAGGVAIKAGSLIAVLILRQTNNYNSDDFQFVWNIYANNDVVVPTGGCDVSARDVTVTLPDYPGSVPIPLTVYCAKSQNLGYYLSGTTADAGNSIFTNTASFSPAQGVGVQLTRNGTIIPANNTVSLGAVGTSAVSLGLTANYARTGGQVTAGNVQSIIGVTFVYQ
# How it was run: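 Plates coated overnight at 4 °C with 10 µg/mL FimH-CRD-Th-6His in 20 mM HEPES, 150 mM NaCl, 1 mM CaCl2, pH 7.4, then blocked with 3% BSA for 2 h at 4 °C. Fourfold serial dilutions in buffer with 5% DMSO plus 0.5 µg/mL streptavidin-peroxidase TM-PAA polymer, 3 h at 25 °C. ABTS for 4 min, stopped with oxalic acid, OD 415 nm. Duplicates, repeated at least twice; n-heptyl α-D-mannoside on each plate; IC50 from curve fit.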
# [3] = Permeability of the compound assessed as membrane retention at pH 5 to 7.4 after 16 hrs by PAMPA assay; assay type: ADME; conditions: pH 5, 16 h
# How it was run: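 PAMPA sandwich: donor wells with compound solution, acceptor filter impregnated with GIT-0 lipid and filled with acceptor sink buffer. Incubated undisturbed for 16 h. Donor and acceptor samples quantified by UV spectroscopy and LC-MS; log Pe and membrane retention calculated from these.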
# [4] = Thermodynamic solubility of the compound at pH 6.5 after 24 hrs by shake flask method using LC-MS analysis; assay type: physicochemical; conditions: buffer, read-out: Therm_solubility
# How it was run: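 1 mg solid shaken in 250 µL 50 mM phosphate buffer, pH 6.5: sonicated 15 min, shaken at 600 rpm and 25 °C for 2 h, then left 24 h. pH measured, then filtered by centrifugation. Filtrate diluted and quantified by LC-MS against a six-point calibration from 0.1 to 10 µg/mL.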
# [5] = biological target: Type 1 fimbrin D-mannose specific adhesin (Escherichia coli K-12) (UniProt P08191); experiment: as §1, with “Ratio of compound IC50 to n-heptyl alpha-D-mannopyranoside IC50 for” for “Antagonist activity at”
# Type 1 fimbrin D-mannose specific adhesin (Escherichia coli K-12), sequence (P08191 whole entry): as above
# How it was run: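 FimH-CRD-Th-6His from E. coli HM125, purified on Ni-NTA, coated at 10 µg/mL in assay buffer (20 mM HEPES, 150 mM NaCl, 1 mM CaCl2, pH 7.4) overnight at 4 °C. Wells blocked with 3% BSA for 2 h at 4 °C. Four-fold serial dilutions of compound in buffer with 5% DMSO were added with streptavidin-peroxidase-coupled TM-PAA polymer (0.5 µg/mL). Plates were incubated 3 h at 25 °C, 350 rpm. ABTS was developed 4 min, stopped with 2% oxalic acid, and read at 415 nm. Each compound was run in duplicate and repeated at least twice. IC50 is the concentration that halves maximal specific TM-PAA binding. rIC50 is compound IC50 divided by the IC50 of n-heptyl α-D-mannopyranoside run on the same plate.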
# [6] = Antagonist activity at Escherichia coli […] FimH assessed as disaggregation of microorganism from guinea pig erythrocytes measured for 1400 secs by aggregometry; assay type: functional
# How it was run: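 E. coli UTI89 and guinea pig erythrocytes (separated on Histopaque), each adjusted to OD600 of 4 (1.9 × 10⁸ CFU/mL and 2.2 × 10⁶ cells/mL). Aggregation read as optical density at 740 nm, 37 °C, stirring at 1000 rpm. Instrument calibrated with protein-poor plasma in PBS as 100% and protein-rich plasma with erythrocytes as 0%. Triplicates; IC50 from area under the disaggregation curve.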
# [7] = tested on: Escherichia coli; experiment: Ratio of compound IC50 to n-heptyl alpha-D-mannopyranoside IC50 for Escherichia coli […] FimH assessed as disaggregation of microorganism from guinea pig erythrocytes measured for 1400 secs by aggregometry
Compound,logD at 2 h [1],IC50 [2],R% [3],solubility thermodynamic at 24 h [4],Ratio IC50 [5],IC50 ([6]; read-out: IC50),Ratio IC50 [7],IC50 [6]
OC[C@H]1O[C@H](OCc2cn(-c3ccc(F)cc3)nn2)[C@@H](O)[C@@H](O)[C@@H]1O,-0.15,778 nM,4.6%,> 3000 µg/mL,11.9,,,
O=[N+]([O-])c1ccc(-n2cc(CCO[C@H]3O[C@H](CO)[C@@H](O)[C@H](O)[C@@H]3O)nn2)cc1,-0.3,112 nM,2.9%,> 3000 µg/mL,1.7,,,
OC[C@H]1O[C@H](n2cc(-c3cccc(Cl)c3)nn2)[C@@H](O)[C@@H](O)[C@@H]1O,1.22,331 nM,13.2%,705 µg/mL,5.1,,,
OC[C@H]1O[C@H](n2cc(COc3ccccc3)nn2)[C@@H](O)[C@@H](O)[C@@H]1O,-0.18,493 nM,5.5%,> 3000 µg/mL,7.5,,,
OC[C@H]1O[C@H](Cn2cc(COc3ccccc3)nn2)[C@@H](O)[C@@H](O)[C@@H]1O,-0.83,327 nM,impermeable,,5,,,
OC[C@H]1O[C@H](n2cc(-c3ccc(C(F)(F)F)cc3)nn2)[C@@H](O)[C@@H](O)[C@@H]1O,1.45,144 nM,17.2%,159 µg/mL,2.2,249 µM,3.2,
OC[C@H]1O[C@H](n2cc(-c3ccccc3)nn2)[C@@H](O)[C@@H](O)[C@@H]1O,0.21,,6.4%,> 3000 µg/mL,3.8,,,
OC[C@H]1O[C@H](Cn2cc(-c3ccccc3)nn2)[C@@H](O)[C@@H](O)[C@@H]1O,-0.36,560 nM,7.8%,> 3000 µg/mL,8.5,,,
Cc1ccc(-c2cn(C[C@H]3O[C@H](CO)[C@@H](O)[C@H](O)[C@@H]3O)nn2)cc1,0.23,565 nM,6.3%,1490 µg/mL,8.6,,,
OC[C@H]1O[C@H](n2cc(-c3cccnc3)nn2)[C@@H](O)[C@@H](O)[C@@H]1O,-1.04,216 nM,10.3%,1380 µg/mL,3.3,,,
CO[C@H]1O[C@H](CO)[C@@H](O)[C@H](O)[C@@H]1O,,1900 nM,,,29,,,
OC[C@H]1O[C@H](Cn2cc(-c3cccc(Cl)c3)nn2)[C@@H](O)[C@@H](O)[C@@H]1O,0.68,639 nM,impermeable,> 3000 µg/mL,9.7,,,
O=C([O-])c1cccc(-n2cc(CO[C@H]3O[C@H](CO)[C@@H](O)[C@H](O)[C@@H]3O)nn2)c1.[Na+],,296 nM,,> 3000 µg/mL,4.5,,,
OC[C@H]1O[C@H](OCCc2cn(-c3ccncc3)nn2)[C@@H](O)[C@@H](O)[C@@H]1O,< -1.5,153 nM,4.3%,> 3000 µg/mL,2.3,277 µM,3.6,
COc1ccc(-n2cc(CO[C@H]3O[C@H](CO)[C@@H](O)[C@H](O)[C@@H]3O)nn2)cc1,-0.05,161 nM,7.9%,2600 µg/mL,2.5,,,
Nc1ccc(-n2cc(CO[C@H]3O[C@H](CO)[C@@H](O)[C@H](O)[C@@H]3O)nn2)cc1,0.2,420 nM,4%,> 2000 µg/mL,6.4,299 µM,3.9,

Compound,logD at 2 h [1],IC50 [2],R% [3],solubility thermodynamic at 24 h [4],Ratio IC50 [5],IC50 ([6]; read-out: IC50),Ratio IC50 [7],IC50 [6]
COc1ccc(Cn2cc(CO[C@H]3O[C@H](CO)[C@@H](O)[C@H](O)[C@@H]3O)nn2)cc1,-0.4,511 nM,3.1%,> 3000 µg/mL,7.8,,,
OC[C@H]1O[C@H](OCc2cn(-c3cccc(F)c3)nn2)[C@@H](O)[C@@H](O)[C@@H]1O,0.18,348 nM,5.4%,> 3000 µg/mL,5.3,,,
OC[C@H]1O[C@H](Cn2cc(-c3cccnc3)nn2)[C@@H](O)[C@@H](O)[C@@H]1O,< -1.5,333 nM,impermeable,1880 µg/mL,5.1,,,Not Active
O=C([O-])c1ccc(-n2cc(CO[C@H]3O[C@H](CO)[C@@H](O)[C@H](O)[C@@H]3O)nn2)cc1.[Na+],,207 nM,,> 3000 µg/mL,3.2,,,
Cc1ccc(-c2cn([C@H]3O[C@H](CO)[C@@H](O)[C@H](O)[C@@H]3O)nn2)cc1,0.91,248 nM,11.5%,445 µg/mL,3.8,289 µM,3.7,
OC[C@H]1O[C@H](OCCc2cn(-c3ccc(F)cc3)nn2)[C@@H](O)[C@@H](O)[C@@H]1O,-0.21,196 nM,4%,> 3000 µg/mL,3,216 µM,2.8,
OC[C@H]1O[C@H](OCc2cn(-c3ccncc3)nn2)[C@@H](O)[C@@H](O)[C@@H]1O,0.24,70 nM,9.2%,> 3000 µg/mL,1.1,,,Not Active
OC[C@H]1O[C@H](Cn2cc(-c3ccc(C(F)(F)F)cc3)nn2)[C@@H](O)[C@@H](O)[C@@H]1O,1.07,194 nM,impermeable,525 µg/mL,3,,,Not Active
COc1cccc(Cn2cc(CO[C@H]3O[C@H](CO)[C@@H](O)[C@H](O)[C@@H]3O)nn2)c1,-0.38,452 nM,4%,> 3000 µg/mL,6.9,,,
COc1cccc(Cn2cc(CCO[C@H]3O[C@H](CO)[C@@H](O)[C@H](O)[C@@H]3O)nn2)c1,< -1,229 nM,11.8%,> 3000 µg/mL,3.5,,,
OC[C@H]1O[C@H](OCc2cn(C34CC5CC(CC(C5)C3)C4)nn2)[C@@H](O)[C@@H](O)[C@@H]1O,0.07,135 nM,9.8%,> 3000 µg/mL,2.1,,,
O=C([O-])c1cncc(-n2cc(CO[C@H]3O[C@H](CO)[C@@H](O)[C@H](O)[C@@H]3O)nn2)c1.[Na+],,169 nM,,> 3000 µg/mL,2.6,,,
CCCCCCCO[C@H]1O[C@H](CO)[C@@H](O)[C@H](O)[C@@H]1O,1.65,65.6 nM,21%,> 3000 µg/mL,,,1,
O=[N+]([O-])c1ccc(-n2cc(CO[C@H]3O[C@H](CO)[C@@H](O)[C@H](O)[C@@H]3O)nn2)cc1,-0.16,,4.9%,2600 µg/mL,6.1,,,
OC[C@H]1O[C@H](OCc2cn(Cc3ccccc3)nn2)[C@@H](O)[C@@H](O)[C@@H]1O,-0.33,667 nM,3%,> 3000 µg/mL,10.2,,,
